The text below walks through data of ChEMBL document CHEMBL1121899, “Biological activities of photoaffinity labeling analogues of kinins and their irreversible effects on kinin receptors” (1981).

Holding throughout (type): functional
Assay [1] deals with T1, B1 bradykinin receptor (Homo sapiens) (UniProt P46663).
T1 sequence (whole entry): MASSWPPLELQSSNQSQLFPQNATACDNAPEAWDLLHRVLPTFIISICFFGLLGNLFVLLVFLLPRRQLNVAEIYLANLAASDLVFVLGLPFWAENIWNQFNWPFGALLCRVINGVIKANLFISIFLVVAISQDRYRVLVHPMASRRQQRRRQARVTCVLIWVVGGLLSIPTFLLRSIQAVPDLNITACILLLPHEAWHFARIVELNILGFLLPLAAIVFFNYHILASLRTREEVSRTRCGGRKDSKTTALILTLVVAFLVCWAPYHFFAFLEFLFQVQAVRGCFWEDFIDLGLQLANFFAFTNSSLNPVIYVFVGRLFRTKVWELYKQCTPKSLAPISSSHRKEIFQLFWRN
The experiment in a line: Intrinsic activity was determined. Particulars: Oryctolagus cuniculus.

Assay [2] has as its target T2, B2 bradykinin receptor (Homo sapiens) (UniProt P30411).
T2 sequence (whole entry): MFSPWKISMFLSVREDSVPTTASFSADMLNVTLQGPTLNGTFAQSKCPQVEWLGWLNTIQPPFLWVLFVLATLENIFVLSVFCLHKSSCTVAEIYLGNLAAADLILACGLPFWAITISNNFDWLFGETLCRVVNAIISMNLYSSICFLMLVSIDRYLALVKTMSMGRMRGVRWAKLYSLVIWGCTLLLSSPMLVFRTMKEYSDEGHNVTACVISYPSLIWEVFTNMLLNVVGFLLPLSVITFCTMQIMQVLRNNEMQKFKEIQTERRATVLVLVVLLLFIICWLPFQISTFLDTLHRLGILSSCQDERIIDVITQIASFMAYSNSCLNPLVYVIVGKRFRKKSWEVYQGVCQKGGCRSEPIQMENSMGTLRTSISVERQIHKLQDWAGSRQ
The experiment in a line: In vitro 50 % Maximal response in jugular vein expressing B2 receptor. As to conditions: Oryctolagus cuniculus. Put shortly: (§1)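 Isolated rabbit jugular vein strips were equilibrated about 2 h with protease inhibitor SQ 14225 (100 ng/mL) under incandescent light, with no UV. pD₂ was taken as −log of the half-maximal concentration. Relative affinity is given as percent of BK. Specificity was checked by desensitization with BK or an analogue. Antagonists were given as pA₂ from the ID₅₀ that reduces a double agonist dose to a single-dose response.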

For assay [3], the target named is T2, B2 bradykinin receptor (Homo sapiens). Nature of the assay: Percent agonistic activity in rabbit jugular vein expressing B2 receptor relative to bradykinin. As to conditions: Oryctolagus cuniculus. Put shortly: as §1
Assay [4] is filed under the species Oryctolagus cuniculus. Nature of the assay: In vitro 50 % Maximal response in rabbit aorta expressing B1 receptor. As to conditions: read-out: ED50 (the source's name).
The species named for assay [5] is Oryctolagus cuniculus. Nature of the assay: The compound was tested in vitro on rabbit aorta for residual response in presence of ultraviolet light. Put shortly:
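Aorta strips in cycloheximide were challenged twice with [des-Arg⁹]BK and checked with 3 µM noradrenaline and 0.2 µM [Sar¹]angiotensin II. They were then incubated with 100 µM (4'-amino)Phe plus the photolabel and irradiated 10 min around 365 nm (18 mW/cm²). This was done once or twice. Residual [des-Arg⁹]BK response at 60 min was expressed as percent of reference tissues.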

Where a SMILES comes first, the peptide text is derived from it. Where only a bound is given, the exact number is not on record here.

For `NC(N)=NCCC[C@H](NC(=O)[C@H](Cc1ccc(N)cc1)NC(=O)[C@@H]1CCCN1C(=O)[C@H](CO)NC(=O)[C@H](Cc1ccccc1)NC(=O)CNC(=O)[C@@H]1CCCN1C(=O)[C@@H]1CCCN1C(=O)[C@@H](N)CCCN=C(N)N)C(=O)O` (HELM PEPTIDE1{R.P.P.G.F.S.P.[Nc1ccc(C[C@H](N[*:1])C(=O)[*:2])cc1].R}$$$$V2.0), the Alpha E in assay [1] is 1. Further, the ED50 in assay [2] amounted to 19.5 nM. The same compound yielded a Relative affinity in assay [3] of 9%. In assay [1], `NC(N)=NCCC[C@H](NC(=O)[C@H](Cc1ccccc1)NC(=O)[C@@H]1CCCN1C(=O)[C@H](CO)NC(=O)[C@H](CC1CCCCC1)NC(=O)CNC(=O)[C@@H]1CCCN1C(=O)[C@@H]1CCCN1C(=O)[C@@H](N)CCCN=C(N)N)C(=O)O` (HELM PEPTIDE1{R.P.P.G.[Cha].S.P.F.R}$$$$V2.0) yielded an Alpha E of 1. The Relative affinity in assay [3] worked out at 23%. In the case of `NC(N)=NCCC[C@H](N)C(=O)N1CCC[C@H]1C(=O)N1CCC[C@H]1C(=O)NCC(=O)N[C@@H](Cc1ccccc1)C(=O)N[C@@H](CO)C(=O)N1CCC[C@H]1C(=O)N[C@@H](CC1CCCCC1)C(=O)O` (HELM PEPTIDE1{R.P.P.G.F.S.P.[Cha]}$$$$V2.0), in assay [1], the Alpha E was 0. In assay [1], `N#[N+]c1ccc(C[C@H](NC(=O)CNC(=O)[C@@H]2CCCN2C(=O)[C@@H]2CCCN2C(=O)[C@@H](N)CCCN=C(N)N)C(=O)N[C@@H](CO)C(=O)N2CCC[C@H]2C(=O)N[C@@H](Cc2ccccc2)C(=O)O)cc1` had an Alpha E of 1. In assay [4], the EC50 amounted to 3750 nM. In turn, H-RPPGFSPDR-OH yielded a Relative affinity in assay [3] of 0.04%. `NC(N)=NCCC[C@H](NC(=O)[C@H](Cc1cc(I)c(N)c(I)c1)NC(=O)[C@@H]1CCCN1C(=O)[C@H](CO)NC(=O)[C@H](Cc1ccccc1)NC(=O)CNC(=O)[C@@H]1CCCN1C(=O)[C@@H]1CCCN1C(=O)[C@@H](N)CCCN=C(N)N)C(=O)O` (HELM PEPTIDE1{R.P.P.G.F.S.P.[Nc1c(I)cc(C[C@H](N[*:1])C(=O)[*:2])cc1I].R}$$$$V2.0) registered an ED50 in assay [2] above 100000 nM. In assay [3], this compound showed a Relative affinity below 0.01%. Turning to `COc1ccc(C[C@H](NC(=O)[C@@H]2CCCN2C(=O)[C@H](CO)NC(=O)[C@H](Cc2ccccc2)NC(=O)CNC(=O)[C@@H]2CCCN2C(=O)[C@@H]2CCCN2C(=O)[C@@H](N)CCCN=C(N)N)C(=O)O)cc1` (H-RPPGFSPY(Me)-OH), the Alpha E in assay [1] is 1. The same measure, in the same setting: then `COc1ccc(C[C@H](NC(=O)CNC(=O)[C@@H]2CCCN2C(=O)[C@@H]2CCCN2C(=O)[C@@H](N)CCCN=C(N)N)C(=O)N[C@@H](CO)C(=O)N2CCC[C@H]2C(=O)N[C@@H](Cc2ccccc2)C(=O)O)cc1` (H-RPPGY(Me)SPF-OH), with 1; and H-RPPGFSPA-OH, with 0.

As for `NC(N)=NCCC[C@H](N)C(=O)N1CCC[C@H]1C(=O)N1CCC[C@H]1C(=O)NCC(=O)N[C@@H](Cc1ccccc1)C(=O)N[C@@H](CO)C(=O)N1CCC[C@H]1C(=O)N[C@@H](Cc1ccc(N)cc1)C(=O)O`, the Alpha E in assay [1] was found to be 1. Also, the EC50 in assay [4] was determined as 4650 nM. Turning to `[N-]=[N+]=Nc1ccc(C[C@H](NC(=O)CNC(=O)[C@@H]2CCCN2C(=O)[C@@H]2CCCN2C(=O)[C@@H](N)CCCN=C(N)N)C(=O)N[C@@H](CO)C(=O)N2CCC[C@H]2C(=O)N[C@@H](Cc2ccccc2)C(=O)O)cc1`, the Response in assay [5] was 90%. This compound gave an Alpha E in assay [1] of 1. Besides, the EC50 in assay [4] worked out at 461 nM.

As to H-RPPGYSPFR-OH, the Alpha E in assay [1] stood at 1. In addition, in assay [3], the Relative affinity is 0.3%. H-RPPGFSPY-OH registered an Alpha E in assay [1] of 1.

In the case of H-RPPGASPFR-OH, the Alpha E in assay [1] is 1. The Relative affinity in assay [3] came to 0.1%. Turning to `NC(N)=NCCC[C@H](N)C(=O)N1CCC[C@H]1C(=O)N1CCC[C@H]1C(=O)NCC(=O)N[C@@H](Cc1ccc([N+](=O)[O-])cc1)C(=O)N[C@@H](CO)C(=O)N1CCC[C@H]1C(=O)N[C@@H](Cc1ccccc1)C(=O)O`, the Response in assay [5] turned out to be 92%. Moreover, the Alpha E in assay [1] amounted to 1. The EC50 in assay [4] was 437 nM.

As for `NC(N)=NCCC[C@H](N)C(=O)N1CCC[C@H]1C(=O)N1CCC[C@H]1C(=O)NCC(=O)N[C@@H](CC1CCCCC1)C(=O)N[C@@H](CO)C(=O)N1CCC[C@H]1C(=O)N[C@@H](Cc1ccccc1)C(=O)O` (HELM PEPTIDE1{R.P.P.G.[Cha].S.P.F}$$$$V2.0), the Alpha E in assay [1] is 1.

`NC(N)=NCCC[C@H](NC(=O)[C@H](CC1CCCCC1)NC(=O)[C@@H]1CCCN1C(=O)[C@H](CO)NC(=O)[C@H](Cc1ccccc1)NC(=O)CNC(=O)[C@@H]1CCCN1C(=O)[C@@H]1CCCN1C(=O)[C@@H](N)CCCN=C(N)N)C(=O)O` (HELM PEPTIDE1{R.P.P.G.F.S.P.[Cha].R}$$$$V2.0) gave an Alpha E in assay [1] of 1. In assay [3], this compound had a Relative affinity of 23%. In the same order, the values of `COc1ccc(C[C@H](NC(=O)[C@@H]2CCCN2C(=O)[C@H](CO)NC(=O)[C@H](Cc2ccccc2)NC(=O)CNC(=O)[C@@H]2CCCN2C(=O)[C@@H]2CCCN2C(=O)[C@@H](N)CCCN=C(N)N)C(=O)N[C@@H](CCCN=C(N)N)C(=O)O)cc1` (H-RPPGFSPY(Me)R-OH) are 1 and 65%. H-RPPGASPF-OH returned an Alpha E in assay [1] of 1. As to H-RPPGFSPYR-OH, the Alpha E in assay [1] was 1. This compound also showed a Relative affinity in assay [3] of 3.5%. In the case of H-RPPGLSPFR-OH, the Alpha E in assay [1] came to 1. This compound showed a Relative affinity in assay [3] of 8%. As for `N=C(N)NCCC[C@H](NC(=O)[C@H](Cc1ccccc1)NC(=O)[C@@H]1CCCN1C(=O)[C@H](CO)NC(=O)[C@H](Cc1cc(I)c(N)c(I)c1)NC(=O)CNC(=O)[C@@H]1CCCN1C(=O)[C@@H]1CCCN1C(=O)[C@@H](N)CCCNC(=N)N)C(=O)O` (HELM PEPTIDE1{R.P.P.G.[Nc1c(I)cc(C[C@H](N[*:1])C(=O)[*:2])cc1I].S.P.F.R}$$$$V2.0), in assay [2], the ED50 is above 100000 nM. The Relative affinity in assay [3] is below 0.01%.

As for `[N-]=[N+]=Nc1ccc(/N=N/c2cc(C[C@H](NC(=O)CNC(=O)[C@@H]3CCCN3C(=O)[C@@H]3CCCN3C(=O)[C@@H](N)CCCN=C(N)N)C(=O)N[C@@H](CO)C(=O)N3CCC[C@H]3C(=O)N[C@@H](Cc3ccccc3)C(=O)O)ccc2O)cc1` (HELM PEPTIDE1{R.P.P.G.[[N-]=[N+]=Nc1ccc(/N=N/c2cc(C[C@H](N[*:1])C(=O)[*:2])ccc2O)cc1].S.P.F}$$$$V2.0), the Response in assay [5] was found to be 69%. In assay [1], this compound yielded an Alpha E of 1. In addition, in assay [4], the EC50 came to 1280 nM. For the compound `COc1ccc(C[C@H](NC(=O)CNC(=O)[C@@H]2CCCN2C(=O)[C@@H]2CCCN2C(=O)[C@@H](N)CCCN=C(N)N)C(=O)N[C@@H](CO)C(=O)N2CCC[C@H]2C(=O)N[C@@H](Cc2ccccc2)C(=O)N[C@@H](CCCN=C(N)N)C(=O)O)cc1` (H-RPPGY(Me)SPFR-OH), the Alpha E in assay [1] turned out to be 1. Further, in assay [3], the Relative affinity worked out at 14%. In assay [1], `NC(N)=NCCC[C@H](NC(=O)[C@H](Cc1ccccc1)NC(=O)[C@@H]1CCCN1C(=O)[C@H](CO)NC(=O)[C@H](Cc1ccc(N)cc1)NC(=O)CNC(=O)[C@@H]1CCCN1C(=O)[C@@H]1CCCN1C(=O)[C@@H](N)CCCN=C(N)N)C(=O)O` (HELM PEPTIDE1{R.P.P.G.[Nc1ccc(C[C@H](N[*:1])C(=O)[*:2])cc1].S.P.F.R}$$$$V2.0) showed an Alpha E of 1. The compound further yielded an ED50 in assay [2] of 57 nM. The compound further returned a Relative affinity in assay [3] of 3%. With H-RPPGDSPFR-OH, the Relative affinity in assay [3] was 0.08%. In turn, H-RPPGYSPF-OH returned an Alpha E in assay [1] of 1. The EC50 in assay [4] amounted to 869 nM. Turning to `NC(N)=NCCC[C@H](N)C(=O)N1CCC[C@H]1C(=O)N1CCC[C@H]1C(=O)NCC(=O)N[C@@H](Cc1ccc(N)cc1)C(=O)N[C@@H](CO)C(=O)N1CCC[C@H]1C(=O)N[C@@H](Cc1ccccc1)C(=O)O`, the Alpha E in assay [1] came to 1. Further, the EC50 in assay [4] was 5460 nM. H-RPPGFSPAR-OH came in with an Alpha E in assay [1] of 1. In addition, the Relative affinity in assay [3] came out at 0.01%.

Compound H-RPPGLSPF-OH had an Alpha E in assay [1] of 1. Same read-out and setting: then `CC(C)C[C@H](NC(=O)[C@@H]1CCCN1C(=O)[C@H](CO)NC(=O)[C@H](Cc1ccccc1)NC(=O)CNC(=O)[C@@H]1CCCN1C(=O)[C@@H]1CCCN1C(=O)[C@@H](N)CCCN=C(N)N)C(=O)O`, with 0.

As for H-RPPGFSPLR-OH, the Alpha E in assay [1] turned out to be 1. Further, in assay [3], the Relative affinity is 0.1%.
